Measured values as given in ChEMBL document CHEMBL2021842, “COMPARE analysis of the toxicity of an iminoquinone derivative of the imidazo[5,4-f]benzimidazoles with NAD(P)H:quinone oxidoreductase 1 (NQO1) activity and computational docking of quinones as NQO1 substrates” (Bioorg Med Chem, 2012).

Columns and labels:
[1] = Cytotoxicity against human GM00637 cells assessed as reduction in mean cell viability after 72 hrs by MTT assay; format: cell-based; conditions: GM00637, 72 h
Procedure, shortened: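 SV40-transformed normal skin fibroblasts (GM00637) in MEM Eagle–Earle BSS with 15% heat-inactivated FBS, 2 mM L-glutamine, 2× amino acids and vitamins. Seeded at 10,000 cells/well and left 24 h to adhere. Ethanol-delivered compound (1% final) for 72 h at 37 °C, 5% CO₂. MTT formazan in DMSO read at 550/690 nm. Viability relative to vehicle; IC₅₀ by nonlinear regression.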

DU-145 = assay: Cytotoxicity against human DU145 cells assessed as reduction in mean cell viability after 72 hrs by MTT assay; format: functional, cell-based; conditions: DU-145, 72 h
Procedure, shortened: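 DU-145 prostate cells in RPMI-1640 with 10% heat-inactivated FBS, penicillin–streptomycin and 2 mM L-glutamine. Seeded at 2000 cells/well and left 24 h to adhere. Compound added in ethanol (1% final) for 72 h at 37 °C, 5% CO₂, with ethanol-only controls. Formazan dissolved in DMSO and read at 550 nm (690 nm reference). IC₅₀ derived by nonlinear regression of viability versus vehicle.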

CCRF-CEM = assay: Growth inhibition of human CCRF-CEM cells assessed as cell growth at 10 uM relative to untreated control; format: functional; conditions: read-out: Activity
Procedure, shortened: (§1)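 NCI DTP 60-cell-line screen, first stage: a single 10 µM dose of compound given to the human tumour panel. Result reported as percent growth relative to control, on a mean growth graph.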

HL-60(TB) = assay: Growth inhibition of human HL-60(TB) cells assessed as cell growth at 10 uM relative to untreated control; format: functional; conditions: read-out: Activity
Procedure, shortened: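 NCI DTP NCI-60 screen, first stage: a single dose applied to 60 human tumour cell lines from nine tissue types. Output is reported as growth %.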

MOLT-4 = assay: Growth inhibition of human MOLT4 cells assessed as cell growth at 10 uM relative to untreated control; format: functional; conditions: read-out: Activity
Procedure, shortened: (§2)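 First stage of the NCI DTP 60 human tumour cell-line screen. Cells were exposed to a single dose of 10 µM. Output is reported as growth % relative to control.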

[2] = Growth inhibition of human […] cells assessed as cell growth at 10 uM relative to untreated control; format: functional; conditions: read-out: Activity; procedure, shortened: as §2
A549 = assay: Growth inhibition of human A549 cells assessed as cell growth at 10 uM relative to untreated control; format: functional; conditions: read-out: Activity; procedure, shortened: as §1
EKVX = assay: Growth inhibition of human EKVX cells assessed as cell growth at 10 uM relative to untreated control; format: functional; conditions: read-out: Activity; procedure, shortened: as §1
HOP-62 = assay: Growth inhibition of human HOP62 cells assessed as cell growth at 10 uM relative to untreated control; format: functional; conditions: read-out: Activity; procedure, shortened: as §1
NCI-H226 = assay: Growth inhibition of human NCI-H226 cells assessed as cell growth at 10 uM relative to untreated control; format: functional; conditions: read-out: Activity; procedure, shortened: as §2
NCI-H23 = assay: Growth inhibition of human NCI-H23 cells assessed as cell growth at 10 uM relative to untreated control; format: functional; conditions: read-out: Activity; procedure, shortened: as §2
NCI-H460 = assay: Growth inhibition of human NCI-H460 cells assessed as cell growth at 10 uM relative to untreated control; format: functional; conditions: read-out: Activity; procedure, shortened: as §2
NCI-H522 = assay: Growth inhibition of human NCI-H522 cells assessed as cell growth at 10 uM relative to untreated control; format: functional; conditions: read-out: Activity; procedure, shortened: as §2
HCC 2998 = assay: Growth inhibition of human HCC2998 cells assessed as cell growth at 10 uM relative to untreated control; format: functional; conditions: read-out: Activity; procedure, shortened: as §1
HCT-116 = assay: Growth inhibition of human HCT116 cells assessed as cell growth at 10 uM relative to untreated control; format: functional; conditions: read-out: Activity; procedure, shortened: as §1
HCT-15 = assay: Growth inhibition of human HCT15 cells assessed as cell growth at 10 uM relative to untreated control; format: functional; conditions: read-out: Activity; procedure, shortened: as §1
SF-268 = assay: Growth inhibition of human SF268 cells assessed as cell growth at 10 uM relative to untreated control; format: functional; conditions: read-out: Activity; procedure, shortened: as §2
SNB-75 = assay: Growth inhibition of human SNB75 cells assessed as cell growth at 10 uM relative to untreated control; format: functional; conditions: read-out: Activity
Procedure, shortened: (§3)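 This is the first stage of the NCI DTP 60-human-tumour-cell-line screen, covering nine tissue types. Cells receive a single dose of the test compound, and the output is reported as mean growth %.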

LOX IMVI = assay: Growth inhibition of human LOXIMVI cells assessed as cell growth at 10 uM relative to untreated control; format: functional; conditions: read-out: Activity; procedure, shortened: as §1
M14 = assay: Growth inhibition of human M14 cells assessed as cell growth at 10 uM relative to untreated control; format: functional; conditions: read-out: Activity; procedure, shortened: as §1
SK-MEL-2 = assay: Growth inhibition of human SK-MEL-2 cells assessed as cell growth at 10 uM relative to untreated control; format: functional; conditions: read-out: Activity; procedure, shortened: as §2
SK-MEL-28 = assay: Growth inhibition of human SK-MEL-28 cells assessed as cell growth at 10 uM relative to untreated control; format: functional; conditions: read-out: Activity; procedure, shortened: as §2
UACC-62 = assay: Growth inhibition of human UACC62 cells assessed as cell growth at 10 uM relative to untreated control; format: functional; conditions: read-out: Activity; procedure, shortened: as §3
OVCAR-3 = assay: Growth inhibition of human OVCAR3 cells assessed as cell growth at 10 uM relative to untreated control; format: functional; conditions: read-out: Activity; procedure, shortened: as §2
OVCAR-5 = assay: Growth inhibition of human OVCAR5 cells assessed as cell growth at 10 uM relative to untreated control; format: functional; conditions: read-out: Activity; procedure, shortened: as §2
SK-OV-3 = assay: Growth inhibition of human SKOV3 cells assessed as cell growth at 10 uM relative to untreated control; format: functional; conditions: read-out: Activity; procedure, shortened: as §2
786-0 = assay: Growth inhibition of human 786-0 cells assessed as cell growth at 10 uM relative to untreated control; format: functional; conditions: read-out: Activity; procedure, shortened: as §1
A498 = assay: Growth inhibition of human A498 cells assessed as cell growth at 10 uM relative to untreated control; format: functional; conditions: read-out: Activity; procedure, shortened: as §1
ACHN = assay: Growth inhibition of human ACHN cells assessed as cell growth at 10 uM relative to untreated control; format: functional; conditions: read-out: Activity; procedure, shortened: as §1
CAKI-1 = assay: Growth inhibition of human Caki1 cells assessed as cell growth at 10 uM relative to untreated control; format: functional; conditions: read-out: Activity; procedure, shortened: as §1
RXF 393 = assay: Growth inhibition of human RXF393 cells assessed as cell growth at 10 uM relative to untreated control; format: functional; conditions: read-out: Activity; procedure, shortened: as §2
SN12C = assay: Growth inhibition of human SN12C cells assessed as cell growth at 10 uM relative to untreated control; format: functional; conditions: read-out: Activity; procedure, shortened: as §3
TK-10 = assay: Growth inhibition of human TK10 cells assessed as cell growth at 10 uM relative to untreated control; format: functional; conditions: read-out: Activity; procedure, shortened: as §3
UO-31 = assay: Growth inhibition of human UO31 cells assessed as cell growth at 10 uM relative to untreated control; format: functional; conditions: read-out: Activity; procedure, shortened: as §3
MCF7 = assay: Growth inhibition of human MCF7 cells assessed as cell growth at 10 uM relative to untreated control; format: functional; conditions: read-out: Activity; procedure, shortened: as §2
NCI/ADR-RES = assay: Growth inhibition of human NCI/ADR-RES cells assessed as cell growth at 10 uM relative to untreated control; format: functional; conditions: read-out: Activity; procedure, shortened: as §2
MDA-MB-231 = assay: Growth inhibition of human MDA-MB-231 cells assessed as cell growth at 10 uM relative to untreated control; format: functional; conditions: read-out: Activity; procedure, shortened: as §2
MDA-MB-435 = assay: Growth inhibition of human MDA-MB-435 cells assessed as cell growth at 10 uM relative to untreated control; format: functional; conditions: read-out: Activity; procedure, shortened: as §2
T47D = assay: Growth inhibition of human T47D cells assessed as cell growth at 10 uM relative to untreated control; format: functional; conditions: read-out: Activity; procedure, shortened: as §3

Compound `N=C1c2nc3n(c2C(=O)c2nc4n(c21)CCCC4)CCCC3` has an IC50 [1] of 3630 nM, an IC50 (DU-145) of 300 nM and a growth at 10 µM (CCRF-CEM) of 92.9%. The growth at 10 µM (HL-60(TB)) was 96.3%, the growth at 10 µM (MOLT-4) was 85.4% and the growth at 10 µM [2] was 82.2%. The growth at 10 µM (A549) was -30.6%, the growth at 10 µM (EKVX) was 95.6% and the growth at 10 µM (HOP-62) was 52.3%. The growth at 10 µM (NCI-H226) was 57.1%, the growth at 10 µM (NCI-H23) was -70.4% and the growth at 10 µM (NCI-H460) was 4.62%. The growth at 10 µM (NCI-H522) was 10.5%, the growth at 10 µM (HCC 2998) was 87.3% and the growth at 10 µM (HCT-116) was 65.8%. It also gave a growth at 10 µM (HCT-15) of 6.18%, a growth at 10 µM (SF-268) of 71.3% and a growth at 10 µM (SNB-75) of -97%. For the same compound, the growth at 10 µM (LOX IMVI) was -68%, the growth at 10 µM (M14) was -95.6% and the growth at 10 µM (SK-MEL-2) was 82.7%. For the same compound, the growth at 10 µM (SK-MEL-28) was -67.2%, the growth at 10 µM (UACC-62) was -85.1% and the growth at 10 µM (OVCAR-3) was 98.4%. The growth at 10 µM (OVCAR-5) was -57.8%, the growth at 10 µM (SK-OV-3) was 95% and the growth at 10 µM (786-0) was 89%. It also gave a growth at 10 µM (A498) of 52%, a growth at 10 µM (ACHN) of 69.4% and a growth at 10 µM (CAKI-1) of 88.8%. It also gave a growth at 10 µM (RXF 393) of 94.8%, a growth at 10 µM (SN12C) of -86.1% and a growth at 10 µM (TK-10) of 128%. It also gave a growth at 10 µM (UO-31) of 46.9%, a growth at 10 µM (MCF7) of -6.98% and a growth at 10 µM (NCI/ADR-RES) of 85.7%. The growth at 10 µM (MDA-MB-231) was 82.6%, the growth at 10 µM (MDA-MB-435) was -82.5% and the growth at 10 µM (T47D) was 71.9%.

`O=C1c2nc3n(c2C(=O)c2nc4n(c21)CCCC4)CCCC3` showed an IC50 [1] greater than 5000 nM, an IC50 (DU-145) of 1990 nM and a growth at 10 µM (CCRF-CEM) of 103%. It also gave a growth at 10 µM (HL-60(TB)) of 107%, a growth at 10 µM (MOLT-4) of 111% and a growth at 10 µM [2] of 97.6%. The growth at 10 µM (A549) was 99.7%, the growth at 10 µM (EKVX) was 99.9% and the growth at 10 µM (HOP-62) was 112%. It also gave a growth at 10 µM (NCI-H226) of 111%, a growth at 10 µM (NCI-H23) of 100% and a growth at 10 µM (NCI-H460) of 95%. The growth at 10 µM (NCI-H522) was 92.3%, the growth at 10 µM (HCC 2998) was 88.3% and the growth at 10 µM (HCT-116) was 96.8%. For the same compound, the growth at 10 µM (HCT-15) was 103%, the growth at 10 µM (SF-268) was 92.3% and the growth at 10 µM (SNB-75) was 97%. For the same compound, the growth at 10 µM (LOX IMVI) was 96.1%, the growth at 10 µM (M14) was 108% and the growth at 10 µM (SK-MEL-2) was 108%. For the same compound, the growth at 10 µM (SK-MEL-28) was 118%, the growth at 10 µM (UACC-62) was 99.8% and the growth at 10 µM (OVCAR-3) was 97%. It also gave a growth at 10 µM (OVCAR-5) of 110%, a growth at 10 µM (SK-OV-3) of 102% and a growth at 10 µM (786-0) of 111%. For the same compound, the growth at 10 µM (A498) was 99.9%, the growth at 10 µM (ACHN) was 99% and the growth at 10 µM (CAKI-1) was 90.7%. For the same compound, the growth at 10 µM (RXF 393) was 107%, the growth at 10 µM (SN12C) was 99.6% and the growth at 10 µM (TK-10) was 100%. For the same compound, the growth at 10 µM (UO-31) was 90.9%, the growth at 10 µM (MCF7) was 101% and the growth at 10 µM (NCI/ADR-RES) was 103%. It also gave a growth at 10 µM (MDA-MB-231) of 96.8%, a growth at 10 µM (MDA-MB-435) of 105% and a growth at 10 µM (T47D) of 99.3%.
